Measurements published in ChEMBL document CHEMBL2034851, “Synthesis and antiviral evaluation of C5-substituted-(1,3-diyne)-2'-deoxyuridines” (Eur J Med Chem, 2012).

Columns and labels:
Human betaherpesvirus 5 [1] = experiment: Antiviral activity against Human cytomegalovirus Davis infected in HEL cells assessed as reduction in virus-induced cytopathicity; type: functional, organism-based; conditions: Human betaherpesvirus 5, Davis
How it was run: (§1)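 Confluent HEL cell monolayers in microtiter plates were inoculated with 100 CCID50 of virus or 20 PFU. After 1–2 h adsorption, residual virus was removed. Cultures were then incubated with graded compound concentrations. Cytopathicity was read once it was complete in untreated infected controls. EC50 is the concentration giving 50% reduction of virus-induced cytopathicity or plaque formation.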

Human alphaherpesvirus 3 [2] = experiment: Antiviral activity against thymidine kinase-positive Varicella-zoster virus OKA infected in HEL cells assessed as reduction in virus-induced cytopathicity; type: functional, cell-based; conditions: Human alphaherpesvirus 3, strain Oka vaccine
How it was run: (§2)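 Confluent HEL cell monolayers in 96-well plates were inoculated with 100 CCID50 or 20 PFU of virus and left 1–2 h for adsorption. Residual virus was removed and cells were incubated with serial compound dilutions. Read-out was taken once cytopathicity was complete in untreated infected controls.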

Human betaherpesvirus 5 [3] = experiment: Antiviral activity against Human cytomegalovirus AD169 infected in HEL cells assessed as reduction in virus-induced cytopathicity; type: functional, organism-based; conditions: Human betaherpesvirus 5, AD169, HEL; how it was run: as §1
[4] = Lipophilicity, log P of the compound; type: physicochemical; conditions: octanol/water
[5] = Cytotoxicity against human HEL cells assessed as change in cell morphology by microscopic analysis; type: cell-based
How it was run: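 MCC is the compound concentration producing a microscopically visible change in cell morphology, scored on the cell cultures used for the antiviral tests.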

[6] = Cytostatic against human HEL cells assessed as reduction in cell growth after 3 days by coulter counter; type: cell-based
How it was run: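 HEL cells were seeded at 5 × 10³ cells/well and grown for 24 h. Medium with varying compound concentrations was then added and plates were incubated 3 days at 37 °C. Cells were counted with a Coulter counter. CC50 is the concentration reducing cell proliferation by 50% versus untreated controls.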

Human alphaherpesvirus 3 [7] = experiment: Antiviral activity against thymidine kinase-positive Varicella-zoster virus YS infected in HEL cells assessed as reduction in virus-induced cytopathicity; type: functional, organism-based; conditions: Human alphaherpesvirus 3, YS
How it was run: as §2, with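 “controls. EC50 is the concentration giving 50% reduction of virus-induced cytopathicity or plaque formation.” for “controls.”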

Human alphaherpesvirus 3 [8] = experiment: Antiviral activity against thymidine kinase-deficient Varicella-zoster virus 07/1 infected in HEL cells assessed as reduction in virus-induced cytopathicity; type: functional, organism-based; conditions: Human alphaherpesvirus 3, 07/1, HEL
How it was run: as §2, with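 “controls. EC50 is the concentration giving 50% reduction of virus-induced cytopathicity or plaque formation.” for “controls.”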

Human alphaherpesvirus 2 = experiment: Antiviral activity against Herpes simplex virus 2 G infected in HEL cells assessed as reduction in viral plaque formation; type: functional, organism-based; conditions: Human alphaherpesvirus 2, strain G; how it was run: as §1
Human alphaherpesvirus 1 [9] = experiment: Antiviral activity against thymidine kinase-deficient Herpes simplex virus 1 infected in HEL cells assessed as reduction in viral plaque formation; type: functional, organism-based; conditions: Human alphaherpesvirus 1, HEL; how it was run: as §1
Human alphaherpesvirus 1 [10] = experiment: Antiviral activity against Herpes simplex virus 1 KOS infected in HEL cells assessed as reduction in viral plaque formation; type: functional, organism-based; conditions: Human alphaherpesvirus 1, KOS; how it was run: as §1
Vaccinia virus = experiment: Antiviral activity against Vaccinia virus infected in HEL cells assessed as reduction in viral plaque formation; type: functional, organism-based; conditions: Orthopoxvirus vaccinia
How it was run: as §2, with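 “controls. EC50 is the concentration giving 50% reduction of virus-induced cytopathicity or plaque formation.” for “controls.”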

## O=c1[nH]c(=O)n([C@H]2C[C@H](O)[C@@H](CO)O2)cc1C#CC#Cc1ccccc1
Human betaherpesvirus 5 [1]
  EC50: > 20 µM
Human alphaherpesvirus 3 [2]
  EC50: > 20 µM
Human betaherpesvirus 5 [3]
  EC50: > 20 µM
[4]
  logP: 0.96
[5]
  MCC: 100 µM
[6]
  CC50 at 72 h: 100 µM
Human alphaherpesvirus 3 [7]
  EC50: > 20 µM
Human alphaherpesvirus 3 [8]
  EC50: > 20 µM

## CCCc1ccc(C#CC#Cc2cn([C@H]3C[C@H](O)[C@@H](CO)O3)c(=O)[nH]c2=O)cc1
Human betaherpesvirus 5 [1]
  EC50: > 20 µM
Human alphaherpesvirus 3 [2]
  EC50: 3.7 µM
Human betaherpesvirus 5 [3]
  EC50: > 20 µM
[4]
  logP: 2.36
[5]
  MCC: 100 µM
[6]
  CC50 at 72 h: 52 µM
Human alphaherpesvirus 3 [7]
  EC50: 2.77 µM
Human alphaherpesvirus 3 [8]
  EC50: 14 µM

## CCCCCCc1ccc(C#CC#Cc2cn([C@H]3C[C@H](O)[C@@H](CO)O3)c(=O)[nH]c2=O)cc1
Human betaherpesvirus 5 [1]
  EC50: > 20 µM
Human alphaherpesvirus 3 [2]
  EC50: 8.8 µM
Human betaherpesvirus 5 [3]
  EC50: > 20 µM
[4]
  logP: 3.7
[5]
  MCC: 100 µM
[6]
  CC50 at 72 h: 35 µM
Human alphaherpesvirus 3 [7]
  EC50: 6.44 µM
Human alphaherpesvirus 3 [8]
  EC50: 9.5 µM

## COc1cc(C#CC#Cc2cn([C@H]3C[C@H](O)[C@@H](CO)O3)c(=O)[nH]c2=O)cc(OC)c1
Human betaherpesvirus 5 [1]
  EC50: > 100 µM
Human alphaherpesvirus 3 [2]
  EC50: 39 µM
Human betaherpesvirus 5 [3]
  EC50: > 100 µM
[5]
  MCC: > 100 µM
[6]
  CC50 at 72 h: > 100 µM
Human alphaherpesvirus 3 [7]
  EC50: 38.1 µM
Human alphaherpesvirus 3 [8]
  EC50: > 100 µM

## O=c1[nH]c(=O)n([C@H]2C[C@H](O)[C@@H](CO)O2)cc1C#CC#Cc1ccccn1
Human betaherpesvirus 5 [1]
  EC50: > 4 µM
Human alphaherpesvirus 3 [2]
  EC50: 5.1 µM
Human betaherpesvirus 5 [3]
  EC50: 49 µM
[5]
  MCC: > 20 µM
[6]
  CC50 at 72 h: 1.5 µM
Human alphaherpesvirus 3 [7]
  EC50: 2.06 µM
Human alphaherpesvirus 3 [8]
  EC50: 20 µM

## Nc1cccc(C#CC#Cc2cn([C@H]3C[C@H](O)[C@@H](CO)O3)c(=O)[nH]c2=O)c1
Human betaherpesvirus 5 [1]
  EC50: > 100 µM
Human alphaherpesvirus 3 [2]
  EC50: > 100 µM
Human betaherpesvirus 5 [3]
  EC50: > 100 µM
[4]
  logP: 0.13
[5]
  MCC: > 100 µM
[6]
  CC50 at 72 h: > 100 µM
Human alphaherpesvirus 3 [8]
  EC50: > 100 µM

## Nc1ccc(C#CC#Cc2cn([C@H]3C[C@H](O)[C@@H](CO)O3)c(=O)[nH]c2=O)cc1
Human betaherpesvirus 5 [1]
  EC50: > 100 µM
Human alphaherpesvirus 3 [2]
  EC50: > 100 µM
Human betaherpesvirus 5 [3]
  EC50: > 100 µM
[4]
  logP: 0.13
[5]
  MCC: > 100 µM
[6]
  CC50 at 72 h: > 100 µM
Human alphaherpesvirus 3 [8]
  EC50: > 100 µM

## O=c1[nH]c(=O)n([C@H]2C[C@H](O)[C@@H](CO)O2)cc1C#CC#Cc1ccc([N+](=O)[O-])cc1
Human betaherpesvirus 5 [1]
  EC50: > 20 µM
Human alphaherpesvirus 3 [2]
  EC50: > 20 µM
Human betaherpesvirus 5 [3]
  EC50: > 20 µM
[4]
  logP: 0.9
[5]
  MCC: 100 µM
[6]
  CC50 at 72 h: 89 µM
Human alphaherpesvirus 3 [8]
  EC50: > 20 µM

## O=c1[nH]c(=O)n([C@H]2C[C@H](O)[C@@H](CO)O2)cc1C#CC#Cc1ccc(OC(F)(F)F)cc1
Human alphaherpesvirus 2
  EC50: 10 µM
Human betaherpesvirus 5 [1]
  EC50: > 20 µM
Human alphaherpesvirus 1 [9]
  EC50: 14.5 µM
Human alphaherpesvirus 1 [10]
  EC50: 14.5 µM
Human alphaherpesvirus 3 [2]
  EC50: 0.9 µM
Human betaherpesvirus 5 [3]
  EC50: > 20 µM
[4]
  logP: 2.39
Vaccinia virus
  EC50: 20 µM
[5]
  MCC: 100 µM
[6]
  CC50 at 72 h: 55 µM
Human alphaherpesvirus 3 [7]
  EC50: 1.08 µM
Human alphaherpesvirus 3 [8]
  EC50: > 4 µM

## Cc1cc(C#CC#Cc2cn([C@H]3C[C@H](O)[C@@H](CO)O3)c(=O)[nH]c2=O)ccc1F
Human betaherpesvirus 5 [1]
  EC50: > 20 µM
Human alphaherpesvirus 3 [2]
  EC50: 14 µM
Human betaherpesvirus 5 [3]
  EC50: > 20 µM
[5]
  MCC: 100 µM
[6]
  CC50 at 72 h: 45 µM
Human alphaherpesvirus 3 [7]
  EC50: 9.13 µM
Human alphaherpesvirus 3 [8]
  EC50: > 20 µM

## CC(O)CC#CC#Cc1cn([C@H]2C[C@H](O)[C@@H](CO)O2)c(=O)[nH]c1=O (stereo partly drawn)
Human betaherpesvirus 5 [1]
  EC50: > 100 µM
Human alphaherpesvirus 3 [2]
  EC50: 20 µM
Human betaherpesvirus 5 [3]
  EC50: > 100 µM
[5]
  MCC: > 100 µM
[6]
  CC50 at 72 h: 9.5 µM
Human alphaherpesvirus 3 [7]
  EC50: 12.7 µM
Human alphaherpesvirus 3 [8]
  EC50: > 100 µM

## O=c1[nH]c(=O)n([C@H]2C[C@H](O)[C@@H](CO)O2)cc1C#CC#CCO
Human betaherpesvirus 5 [1]
  EC50: > 100 µM
Human alphaherpesvirus 3 [2]
  EC50: 2.1 µM
Human betaherpesvirus 5 [3]
  EC50: > 100 µM
[4]
  logP: -1.45
[5]
  MCC: > 100 µM
[6]
  CC50 at 72 h: > 100 µM
Human alphaherpesvirus 3 [7]
  EC50: 6.24 µM
Human alphaherpesvirus 3 [8]
  EC50: > 100 µM

## O=c1[nH]c(=O)n([C@H]2C[C@H](O)[C@@H](CO)O2)cc1C#CC#CCC1CCCC1
Human betaherpesvirus 5 [1]
  EC50: > 100 µM
Human alphaherpesvirus 3 [2]
  EC50: 42 µM
Human betaherpesvirus 5 [3]
  EC50: > 100 µM
[4]
  logP: 1.43
[5]
  MCC: > 100 µM
[6]
  CC50 at 72 h: 89 µM
Human alphaherpesvirus 3 [7]
  EC50: 33.7 µM
Human alphaherpesvirus 3 [8]
  EC50: > 100 µM

## O=c1[nH]c(=O)n([C@H]2C[C@H](O)[C@@H](CO)O2)cc1C#CC#CC1CC1
Human betaherpesvirus 5 [1]
  EC50: > 100 µM
Human alphaherpesvirus 3 [2]
  EC50: > 100 µM
Human betaherpesvirus 5 [3]
  EC50: > 100 µM
[5]
  MCC: > 100 µM
[6]
  CC50 at 72 h: > 100 µM
Human alphaherpesvirus 3 [8]
  EC50: > 100 µM

## Nc1nc2c(ncn2COCCO)c(=O)[nH]1 [ACYCLOVIR]
[5]
  MCC: > 300 µM
[6]
  CC50 at 72 h: 470 µM
Human alphaherpesvirus 3 [7]
  EC50: 2.18 µM
Human alphaherpesvirus 3 [8]
  EC50: 92 µM

## O=c1[nH]c(=O)n([C@H]2C[C@H](O)[C@@H](CO)O2)cc1/C=C/Br [BRIVUDINE]
Human alphaherpesvirus 3 [2]
  EC50: 0.0087 µM
[5]
  MCC: > 150 µM
[6]
  CC50 at 72 h: > 100 µM
Human alphaherpesvirus 3 [7]
  EC50: 0.0075 µM
Human alphaherpesvirus 3 [8]
  EC50: 74 µM

## Nc1ccn(C[C@@H](CO)OCP(=O)(O)O)c(=O)n1 [CIDOFOVIR]
Human betaherpesvirus 5 [1]
  EC50: 1.1 µM
[5]
  MCC: > 350 µM
[6]
  CC50 at 72 h: 64 µM

## Nc1nc2c(ncn2COC(CO)CO)c(=O)[nH]1 [GANCICLOVIR]
Human betaherpesvirus 5 [1]
  EC50: 7.1 µM
Human betaherpesvirus 5 [3]
  EC50: 7.5 µM
[5]
  MCC: > 350 µM
[6]
  CC50 at 72 h: 130 µM
